From publication PMC9177108 (The Oncologist, 2022)
Where two headings read alike, the source gives them in different places.

Columns and labels:
Plasma pharmacokinetics = format: in vivo, human; conditions: for AUC(0-t) / AUC / Vd/F / half-life / k el / Cmax / concentration at 15 day / MRT: human, plasma, 10 mg; for AUC: AUCss; for Vd/F: V z/F; for Cmax: C max; for concentration at 15 day: Css; for Css, max, Mean ± SD: C1D15, 10 mg p.o.
Summary of the method: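 Test compound was given at 10 mg orally, either continuously daily or 3 weeks on/1 week off. Plasma PK was sampled on cycle 1 day 1 after a single dose for Tmax, Cmax, AUC0-24h, AUC0-t, AUC0-∞, λz, t1/2, CL/F, Vz/F, %AUCex and MRT. After multiple doses, steady-state parameters were Css max/min/avg, Tss,max, AUCss, CLss/F, Vss/F, %Fluctuation and accumulation ratios. […]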

FGFR = conditions: AL3810 compared with sorafenib; cited from earlier work
[1] = test system: patients with recurrent and metastatic nasopharyngeal carcinoma (RM-NPC); assay: Safety and tolerability; format: in vivo, human
Summary of the method: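 Safety was the primary endpoint, assessed separately in two randomised arms of pretreated RM-NPC patients given test compound 10 mg orally: daily on a 4-week cycle, or 3 weeks on/1 week off. Adverse events were graded by CTCAE version 4.03. The safety set comprised patients who took at least one dose. TEAEs and TRAEs, including those leading to dose reduction, interruption or discontinuation, were tabulated per arm.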

[2] = test system: patients with advanced solid tumors; conditions: cited from earlier work
[3] = oral, GeoMean(%CVb), single dose, C1D1, continuous arm (n = 5)
[4] = oral, GeoMean(%CVb), single dose, C1D1, intermittent arm (n = 4)
[5] = multiple dose, C1D15, continuous arm (n=5)
[6] = multiple dose, C1D15, intermittent arm (n=4)
[7] = single dose, C1D1, continuous arm (n = 5)
[8] = single dose, C1D1, intermittent arm (n = 4)

## CNC(=O)c1cccc2cc(Oc3ccnc4cc(OCC5(N)CC5)c(OC)cc34)ccc12 [Lucitanib]
Plasma pharmacokinetics; 10 mg p.o. once daily
  time at which steady state is reached (trough levels): ≤ 15 days
Plasma pharmacokinetics; AUC0-t, GeoMean(%CVb), single dose, C1D1, continuous arm (n = 5)
  AUC(0-t): 2370 ng·h/mL
Plasma pharmacokinetics; AUC0-t, GeoMean(%CVb), single dose, C1D1, intermittent arm (n = 4)
  AUC(0-t): 2720 ng·h/mL
Plasma pharmacokinetics; GeoMean(%CVb), multiple dose, C1D15, continuous arm (n=5)
  AUC: 6170 ng·h/mL
Plasma pharmacokinetics; GeoMean(%CVb), multiple dose, C1D15, intermittent arm (n=4)
  AUC: 9160 ng·h/mL
Plasma pharmacokinetics; Mean ± SD, multiple dose, C1D15, continuous arm (n=5)
  AUC: 6670 ± 2630 ng·h/mL
Plasma pharmacokinetics; Mean ± SD, multiple dose, C1D15, intermittent arm (n=4)
  AUC: 9680 ± 3710 ng·h/mL
Plasma pharmacokinetics; GeoMean(%CVb), single dose, C1D1, continuous arm (n = 5)
  Vd/F: 68 L
Plasma pharmacokinetics; GeoMean(%CVb), single dose, C1D1, intermittent arm (n = 4)
  Vd/F: 58.1 L
Plasma pharmacokinetics; Mean ± SD, single dose, C1D1, continuous arm (n = 5)
  Vd/F: 75.2 ± 40.2 L
Plasma pharmacokinetics; Mean ± SD, single dose, C1D1, intermittent arm (n = 4)
  Vd/F: 60.8 ± 19.8 L
Plasma pharmacokinetics; t 1/2, GeoMean(%CVb), single dose, C1D1, continuous arm (n = 5)
  half-life: 21.9 h
Plasma pharmacokinetics; t 1/2, GeoMean(%CVb), single dose, C1D1, intermittent arm (n = 4)
  half-life: 22.1 h
Plasma pharmacokinetics; t 1/2, Mean ± SD, single dose, C1D1, continuous arm (n = 5)
  half-life: 23.8 ± 11.8 h
Plasma pharmacokinetics; t 1/2, Mean ± SD, single dose, C1D1, intermittent arm (n = 4)
  half-life: 24.8 ± 15.5 h
Plasma pharmacokinetics; λ z, GeoMean(%CVb), single dose, C1D1, continuous arm (n = 5)
  k el: 8.33e-06 s⁻¹
Plasma pharmacokinetics; λ z, GeoMean(%CVb), single dose, C1D1, intermittent arm (n = 4)
  k el: 8.33e-06 s⁻¹
Plasma pharmacokinetics; λ z, Mean ± SD, single dose, C1D1, continuous arm (n = 5)
  k el: 8.33e-06 s⁻¹
Plasma pharmacokinetics; λ z, Mean ± SD, single dose, C1D1, intermittent arm (n = 4)
  k el: 8.33e-06 s⁻¹
Plasma pharmacokinetics; λz, Mean ± SD, multiple dose, C1D15, continuous arm (n=5)
  k el: 5.56e-06 s⁻¹
Plasma pharmacokinetics; λz, Mean ± SD, multiple dose, C1D15, intermittent arm (n=4)
  k el: 5.56e-06 s⁻¹
Plasma pharmacokinetics; oral, AUC0-24h, GeoMean(%CVb), single dose, C1D1, continuous arm (n = 5)
  AUC(0-t): 2410 ng·h/mL
Plasma pharmacokinetics; oral, AUC0-24h, GeoMean(%CVb), single dose, C1D1, intermittent arm (n = 4)
  AUC(0-t): 2770 ng·h/mL
Plasma pharmacokinetics; oral, AUC0-24h, Mean ± SD, single dose, C1D1, continuous arm (n = 5)
  AUC(0-t): 2560 ± 858 ng·h/mL
Plasma pharmacokinetics; oral, AUC0-24h, Mean ± SD, single dose, C1D1, intermittent arm (n = 4)
  AUC(0-t): 3110 ± 1890 ng·h/mL
Plasma pharmacokinetics; oral, AUC0-t, Mean ± SD, single dose, C1D1, continuous arm (n = 5)
  AUC(0-t): 2510 ± 834 ng·h/mL
Plasma pharmacokinetics; oral, AUC0-t, Mean ± SD, single dose, C1D1, intermittent arm (n = 4)
  AUC(0-t): 3030 ± 1750 ng·h/mL
Plasma pharmacokinetics; [3]
  Cmax: 261 ng/mL
  MRT: 32.2 h
Plasma pharmacokinetics; [4]
  Cmax: 228 ng/mL
  MRT: 32.6 h
Plasma pharmacokinetics; oral, avg, GeoMean(%CVb), multiple dose, C1D15, continuous arm (n=5)
  concentration at 15 day: 257 ng/mL
Plasma pharmacokinetics; oral, avg, GeoMean(%CVb), multiple dose, C1D15, intermittent arm (n=4)
  concentration at 15 day: 382 ng/mL
Plasma pharmacokinetics; oral, avg, Mean ± SD, multiple dose, C1D15, continuous arm (n=5)
  concentration at 15 day: 278 ± 110 ng/mL
Plasma pharmacokinetics; oral, avg, Mean ± SD, multiple dose, C1D15, intermittent arm (n=4)
  concentration at 15 day: 403 ± 155 ng/mL
Plasma pharmacokinetics; oral, min, GeoMean(%CVb), multiple dose, C1D15, continuous arm (n=5)
  concentration at 15 day: 176 ng/mL
Plasma pharmacokinetics; oral, min, GeoMean(%CVb), multiple dose, C1D15, intermittent arm (n=4)
  concentration at 15 day: 284 ng/mL
Plasma pharmacokinetics; oral, min, Mean ± SD, multiple dose, C1D15, continuous arm (n=5)
  concentration at 15 day: 203 ± 93.5 ng/mL
Plasma pharmacokinetics; oral, min, Mean ± SD, multiple dose, C1D15, intermittent arm (n=4)
  concentration at 15 day: 303 ± 118 ng/mL
Plasma pharmacokinetics; oral, Mean ± SD, single dose, C1D1, continuous arm (n = 5)
  MRT: 34.2 ± 14.3 h
Plasma pharmacokinetics; oral, Mean ± SD, single dose, C1D1, intermittent arm (n = 4)
  MRT: 36.3 ± 21.6 h
Plasma pharmacokinetics; oral, λz, GeoMean(%CVb), multiple dose, C1D15, continuous arm (n=5)
  k el: 2.78e-06 s⁻¹
Plasma pharmacokinetics; oral, λz, GeoMean(%CVb), multiple dose, C1D15, intermittent arm (n=4)
  k el: 5.56e-06 s⁻¹
Plasma pharmacokinetics; multiple dose, continuous arm (n=5)
  Css, max, Mean ± SD: 482.80 ± 271.81 ng/mL
Plasma pharmacokinetics; multiple dose, intermittent arm (n=4)
  Css, max, Mean ± SD: 608.50 ± 169.48 ng/mL
Plasma pharmacokinetics; [5]
  %Fluctuation, GeoMean(%CVb): 90.75(63.71) %
  %Fluctuation, Mean ± SD: 104.26 ± 61.47%
  CLss/F, GeoMean(%CVb): 1.62(49.01) L/hour
  CLss/F, Mean ± SD: 1.78 ± 0.93 L/h
  Css, max, GeoMean(%CVb): 435.78(50.87) ng/mL
  R ac, AUC (accumulation ratio based on AUC), Mean ± SD: 2.62 ± 0.55
  R ac, Cmax (accumulation ratio based on Cmax), Mean ± SD: 1.98 ± 1.20
  Tss, max, Median: 2.97 h
Plasma pharmacokinetics; [6]
  %Fluctuation, GeoMean(%CVb): 79.03(27.10) %
  %Fluctuation, Mean ± SD: 81.15 ± 21.54%
  CLss/F, GeoMean(%CVb): 1.09(40.16) L/hour
  CLss/F, Mean ± SD: 1.15 ± 0.45 L/h
  Css, max, GeoMean(%CVb): 590.42(29.26) ng/mL
  R ac, AUC (accumulation ratio based on AUC), Mean ± SD: 3.38 ± 0.84
  R ac, Cmax (accumulation ratio based on Cmax), Mean ± SD: 2.67 ± 0.69
  Tss, max, Median: 1.98 h
Plasma pharmacokinetics; [7]
  %AUCex, GeoMean(%CVb): 47.22(22.24) %
  %AUCex, Mean ± SD: 48.16 ± 10.87%
  CL/F, GeoMean(%CVb): 2.15(57.72) L/hour
  CL/F, Mean ± SD: 2.44 ± 1.5048 L/h
Plasma pharmacokinetics; [8]
  %AUCex, GeoMean(%CVb): 46.33(29.69) %
  %AUCex, Mean ± SD: 47.96 ± 15.75%
  CL/F, GeoMean(%CVb): 1.83(105.30) L/hour
  CL/F, Mean ± SD: 2.24 ± 1.21 L/h
Plasma pharmacokinetics; steady state vs day 1, 10 mg p.o.
  exposure (Cmax, AUC0-24h) at steady state relative to day 1: two to three times
FGFR
  potency against FGFR: more potent
[1]; all patients, both arms
  patients with at least one TEAE: All patients
  serious TRAEs: No patients experienced serious TRAEs
[1]; all patients, both arms (7/20)
  patients with Grade ≥3 related TEAEs: 35%
[1]; continuous arm
  TRAE: Hypothyroidism: 60%
  grade ≥3 TRAE: decreased platelet count: 10%
  grade ≥3 TRAE: hypertension: 30%
  grade ≥3 TRAE: increased AST: 10%
  grade ≥3 TRAE: proteinuria: 20%
  patients with at least one treatment-related AE (TRAE): One hundred
[1]; continuous arm (5/10)
  patients with Grade ≥3 related TEAEs: 50%
  patients with Grade ≥3 related TRAEs: 50%
[1]; continuous arm, n = 10
  Drug-related AE: Cough: 2 (20.0) n (%)
  Drug-related AE: Diarrhea: 3 (30.0) n (%)
  Drug-related AE: Epistaxis: 5 (50.0) n (%)
  Drug-related AE: Free thyroxine decreased: 3 (30.0) n (%)
  Drug-related AE: Hypertension: 10 (100.0) n (%)
  Drug-related AE: Hypochloremia: 3 (30.0) n (%)
  Drug-related AE: Platelet count decreased: 3 (30.0) n (%)
  Drug-related AE: Proteinuria: 10 (100.0) n (%)
  Drug-related AE: Skin rash: 3 (30.0) n (%)
  Drug-related AE: TSH increased: 3 (30.0) n (%)
  Drug-related adverse events: All: 10 (100.0) n (%)
  Grade ≥3 TEAE: 5 (50) n (%)
  Grade ≥3 TRAE: 5 (50) n (%)
  Serious TRAE: 0 n (%)
  TRAE lead to dose discontinuation: 0 n (%)
  TRAE lead to dose interruption: 5 (50) n (%)
[1]; intermittent arm
  TRAE: Hypothyroidism: 50%
  grade ≥3 TRAE: decreased platelet count: 0%
  grade ≥3 TRAE: hypertension: 0%
  grade ≥3 TRAE: increased AST: 0%
  grade ≥3 TRAE: proteinuria: 0%
  patients with at least one treatment-related AE (TRAE): 90%
[1]; intermittent arm, n = 10
  Drug-related AE: AST increased: 0 n (%)
  Drug-related AE: Backache: 0 n (%)
  Drug-related AE: Cough: 3 (30.0) n (%)
  Drug-related AE: Diarrhea: 0 n (%)
  Drug-related AE: Free thyroxine decreased: 1 (10.0) n (%)
  Drug-related AE: Hypochloremia: 1 (10.0) n (%)
  Drug-related AE: Hypothyroidism: 5 (50.0) n (%)
  Drug-related AE: Platelet count decreased: 1 (10.0) n (%)
  Drug-related AE: Proteinuria: 5 (50.0) n (%)
  Drug-related AE: Serum creatinine (Scr) increased: 1 (10.0) n (%)
  Drug-related AE: Skin rash: 0 n (%)
  Drug-related AE: TSH increased: 1 (10.0) n (%)
  Drug-related AE: Weight loss: 0 n (%)
  Grade ≥3 TEAE: 2 (20) n (%)
  Grade ≥3 TRAE: 0 n (%)
  Serious TRAE: 0 n (%)
  TRAE lead to dose discontinuation: 1 (10) n (%)
  TRAE lead to dose interruption: 2 (20) n (%)
  TRAE lead to dose reduction: 0 n (%)
[2]; continuous 15 mg daily dose, arterial hypertension
  tolerability of continuous dosing: unsustainable beyond three cycles
[2]; patients with FGF-aberrant (FGFR1- or FGF3/4/19-amplified) breast cancer
  partial response / ORR: 50%
[2]; patients with FGF-aberrant breast cancer
  median PFS: 40.4 weeks
[2]; patients with angiogenesis-sensitive disease
  median PFS: 25 weeks
